The test system of the experiment is E. faecalis (MDR 14U0445). Description: MIC antibacterial assay. Type of experiment: cell-based. To be noted: Enterococcus faecalis, 16 h. The method, boiled down:
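Clinical isolates grown from single colonies in LB at 37 °C to log phase, then set to 2 × 10⁵ CFU/mL in LB using 1 OD600 = 1 × 10⁹ CFU/mL. Peptide stock was 2 mg/mL in water. A 192 μg/mL peptide solution was twofold serially diluted in LB, then bacteria were added. Plates ran 16 h at 37 °C with A600 read-out, each peptide in triplicate.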

In brackets after ≈: the same amount, converted by molar mass.

A word on the MIC: it is the lowest concentration found to suppress growth. A high value points to a need for much substance.

Regarding `CC1(C)S[C@@H]2[C@H](NC(=O)[C@H](N)c3ccccc3)C(=O)N2[C@H]1C(=O)O` [Amp, Ampicillin], it took 2 µg/mL (≈ 5.72 µM) to inhibit growth (MIC).
